Results from different studies.
Protocols differ between the studies behind these lines.
Target: Serine/threonine-protein kinase D3 (PRKD3, Homo sapiens, UniProt O94806)
One construct used (O94806 1-890): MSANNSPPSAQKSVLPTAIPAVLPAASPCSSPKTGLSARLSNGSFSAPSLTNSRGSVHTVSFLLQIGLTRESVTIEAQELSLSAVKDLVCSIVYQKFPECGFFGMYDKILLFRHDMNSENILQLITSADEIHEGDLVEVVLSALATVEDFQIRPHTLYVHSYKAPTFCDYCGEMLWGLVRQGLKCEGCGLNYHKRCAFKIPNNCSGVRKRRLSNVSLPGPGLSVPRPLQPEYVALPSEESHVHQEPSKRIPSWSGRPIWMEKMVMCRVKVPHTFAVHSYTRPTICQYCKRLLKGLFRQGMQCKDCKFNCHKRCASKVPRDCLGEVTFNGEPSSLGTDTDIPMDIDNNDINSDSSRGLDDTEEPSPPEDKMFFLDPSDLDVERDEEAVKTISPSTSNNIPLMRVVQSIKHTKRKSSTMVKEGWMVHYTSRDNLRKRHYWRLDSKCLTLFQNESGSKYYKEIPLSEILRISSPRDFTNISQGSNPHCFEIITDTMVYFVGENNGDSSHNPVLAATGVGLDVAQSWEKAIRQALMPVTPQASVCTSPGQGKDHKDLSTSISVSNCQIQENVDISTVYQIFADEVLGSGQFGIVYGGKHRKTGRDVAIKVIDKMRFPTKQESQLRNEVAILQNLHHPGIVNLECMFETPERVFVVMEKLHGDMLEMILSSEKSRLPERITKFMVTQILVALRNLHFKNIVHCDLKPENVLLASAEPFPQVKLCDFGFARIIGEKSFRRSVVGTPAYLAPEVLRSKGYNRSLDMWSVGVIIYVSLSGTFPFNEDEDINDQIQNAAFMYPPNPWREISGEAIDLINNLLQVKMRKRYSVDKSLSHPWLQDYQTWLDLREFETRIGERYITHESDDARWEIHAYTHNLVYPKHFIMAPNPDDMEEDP

Cc1nn(C)cc1-c1nc2c(N3CCN(Cc4ccc(Cl)cc4)CC3)c(Cl)cnc2[nH]1  remaining binding (binding; competition with immobilised ligand; 1 µM): 100%
COc1cc(Nc2ncc(F)c(Nc3ccc4c(n3)NC(=O)C(C)(C)O4)n2)cc(OC)c1OC  inhibition (binding; 10 µM): 0%
Cn1cncc1[C@](O)(COc1ccc(C#N)cc1-c1ccc(OC(F)(F)F)cc1)c1ccc(C#N)cc1  remaining binding (cell-free assay; competition with immobilised ligand; 1 µM): 100%
Nc1ncc(-c2nc(N3CCOCC3)nc(N3CCOCC3)n2)c(C(F)F)n1  remaining binding (binding; competition with immobilised ligand; 10 µM): 67%
O=c1[nH]c2ccccc2n1C1CCN(Cc2ccc(-c3[nH]c4cc5ncnc5cc4nc3-c3ccccc3)cc2)CC1  remaining signal (cell-free assay; 0.5 µM): 99.5%
Cn1cc(-c2cc(F)cc(N3CCn4c(cc5c4CCCC5)C3=O)c2CO)cc(Nc2ccc(N3CCN(C4COC4)CC3)cn2)c1=O  inhibition (enzyme activity; inhibitor; 0.1 µM): 11%
COc1ncccc1-c1cnn2ccc(N3CCN(C(=O)OC(C)C)CC3)nc12  remaining binding (binding; competition with immobilised ligand; 1 µM): 100%
N#CC1(c2ccccn2)CCN(Cc2cc(C(=O)O)c(=O)n3ccccc23)CC1  remaining binding (cell-free assay; competition with immobilised ligand; 1 µM): 98%
CC(C)(C)c1cc(C=C(C#N)C#N)cc(Br)c1O  remaining activity (enzyme activity; inhibitor; 0.5 µM): 92.7%
